This note sets out measurements from PubChem BioAssay.

Active and inactive are the calls of the source. Cut-off read from the data, not from the text of the source, unless noted: active = inhibition above about 30%; inactive = the rest.

Assay [1] is described as follows: HUVEC growth inhibition – cell-based, human, primary screen (AID 575;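 active = viability at or below 30% in both replicate assays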;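 note: 100% = median of untreated cell wells with 0.1% DMSO on each plate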). As to conditions: HUVEC proliferation, CellTiter-Glo luminescence, 72 h; at 10 µM; stronger effect = lower value. In short, it runs like this: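 Assay system: primary human umbilical vein endothelial cells / Buffer or medium: endothelial basal medium with 2% FBS plus growth supplements / Compound dosing: one dose, 10 µM final, 0.1% DMSO / Timing: 72 h treatment at 37 °C / Signal: CTG luminescence / Benchmarks: 32 DMSO-only cell-control wells (high), 32 MePR drug-control wells (low) per plate / Plate: collagen-coated 384-well format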
(In general: ATP-based viability assays read luminescence as a measure of living cells.)

Assay [2] can be described thus: growth inhibitors of H69AR lung tumor, primary screen, human, duplicate replicates (AID 580;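 active = viability at or under a set limit in both replicates, limit being median viability minus 3 SD, cut at about 48% in these data, passing the limit was not always enough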;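 note: 100% = mean luminescence of untreated wells and 0% = no signal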). As to conditions: H69AR lung tumor cells viability, ATP luminescence, 72 h; at 10 µM; stronger effect = lower value.
Assay [3] in a line: reversal of MRP1-mediated doxorubicin resistance, pilot screen, H69AR cells, doxorubicin co-treatment (AID 601;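 active = viability loss from added drug above about 55%, and viability with drug at most 40%, in both replicates, limit read from the data, passing the limit was not always enough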). The note with it: CellTiter-Glo, 72 h, at 10 µM; for differential viability (reversal): stronger effect = higher value.
Assay [4] in a line: 384-well plate pilot, post-Golgi transport modulator project, inhibition of yeast transport mutant growth (AID 636; in the data active = inhibition above about 31%). As to conditions: absorbance 615 nm, about 18 h, stronger effect = higher value.
A short description of assay [5]: growth suppression of yeast trafficking mutant, preliminary HTS, modulators of trafficking downstream of Golgi apparatus project, 1536-format plate, OD 615 nm (AID 637). As to conditions: yeast transport mutant growth, absorbance 615 nm, 18 h; stronger effect = higher value.
Setting [6] is: H69AR cells + 2 uM doxorubicin, measured here: viability with 2 uM doxorubicin, stronger effect = lower value.
Setting [7] is: H69AR cells, compound alone cytotoxicity.

As to `COCCNC(=O)c1ccc(Cl)c(Cl)c1`, the viability was 108% (inactive) in assay [1], 102% (inactive) in assay [2], 85% in assay [3] (setting [6]) and 102% in assay [3] (setting [7]). In assay [3] (H69AR cells + 2 uM doxorubicin), the differential viability (reversal) was 17% (inactive). Further, the inhibition in assay [4] is -3.16% (inactive); in assay [5] it was -0.16% (inactive).
With `Cc1ccc(S(=O)(=O)N(C)CC(=O)NC2CCCC2)cc1`, the viability in assay [1] is 118% (inactive); in assay [2], 102% (inactive); in assay [3] (setting [6]), 84.9%; in assay [3] (setting [7]), 102%. Also, the differential viability (reversal) in assay [3] (H69AR cells + 2 uM doxorubicin) was 17.5% (inactive). Moreover, the inhibition was -2.63% (inactive) in assay [4] and 0.95% (inactive) in assay [5].
For the compound `Cc1nc2ccccc2c(=O)n1NC(=O)c1ccc(F)cc1Cl`, the viability in assay [1] was 103% (inactive); in assay [2] it was 94.2% (inactive); in assay [3] (setting [6]), 98.4%; in assay [3] (setting [7]) it was 94.2%. The differential viability (reversal) in assay [3] (H69AR cells + 2 uM doxorubicin) was -4.19% (inactive). The inhibition in assay [4] was -4.34% (inactive); in assay [5] it was 2.22% (inactive).
`CC(=O)c1ccc(NC(=O)CSc2nnc(-c3ccoc3C)n2Cc2ccccc2)cc1`: the viability was 80.3% (inactive) in assay [1], 93.5% (inactive) in assay [2], 89.6% in assay [3] (setting [6]) and 93.5% in assay [3] (setting [7]). Moreover, the differential viability (reversal) in assay [3] (H69AR cells + 2 uM doxorubicin) was 3.91% (inactive). The figures for the inhibition in assay [4] and in assay [5] were -2.27% (inactive) and -8.57% (inactive), respectively.
As for `CCC1(CC)C(=O)N(C)C(=O)NC1=NCc1ccccc1`, the viability is 110% (inactive) in assay [1], 93.1% (inactive) in assay [2], 94.7% in assay [3] (setting [6]) and 93.1% in assay [3] (setting [7]). Moreover, the differential viability (reversal) in assay [3] (H69AR cells + 2 uM doxorubicin) was -1.67% (inactive). The inhibition is -7.07% (inactive) in assay [4] and 3.02% (inactive) in assay [5].
Regarding `O=C(C1CCN(S(=O)(=O)c2ccc(-n3cnnn3)cc2)CC1)N1CCN(c2ccccc2)CC1`, the viability was 103% (inactive) in assay [1], 94.5% (inactive) in assay [2], 91.6% in assay [3] (setting [6]) and 94.5% in assay [3] (setting [7]). In assay [3] (H69AR cells + 2 uM doxorubicin), the differential viability (reversal) was 2.88% (inactive). Also, the inhibition in assay [4] is -1.43% (inactive); in assay [5], 0.48% (inactive).
With `CCCCNC(=O)OC(C)CNC(=O)Oc1cccc(C)c1` (stereo unspecified), the viability in assay [1] was 75.7% (inactive); in assay [2], 93.8% (inactive); in assay [3] (setting [6]), 92.2%; in assay [3] (setting [7]), 93.8%. Also, the differential viability (reversal) in assay [3] (H69AR cells + 2 uM doxorubicin) is 1.64% (inactive). Besides, the results for the inhibition in assay [4] and in assay [5] were -4.08% (inactive) and 3.49% (inactive), respectively.
`CN(C)S(=O)(=O)Nc1ccccc1C(N)=O`: the viability is 90.8% (inactive) in assay [1], 98.4% (inactive) in assay [2], 84.6% in assay [3] (setting [6]) and 98.4% in assay [3] (setting [7]). The differential viability (reversal) in assay [3] (H69AR cells + 2 uM doxorubicin) was 13.8% (inactive). In addition, the inhibition in assay [4] was -6% (inactive); in assay [5], 0.63% (inactive).
As to `COc1ccc(CCNc2oc(Cc3cccc4ccccc34)nc2C#N)cc1OC`, the viability in assay [1] is 68.8% (inactive); in assay [2], 73.1% (inactive); in assay [3] (setting [6]) it was 80.4%; in assay [3] (setting [7]), 73.1%. Moreover, the differential viability (reversal) in assay [3] (H69AR cells + 2 uM doxorubicin) is -7.3% (inactive). Besides, the figures for the inhibition in assay [4] and in assay [5] were -5.07% (inactive) and 1.9% (inactive), respectively.
On to `COC(=O)C1(C(=O)OC)Sc2ccccc2C1=O`, for which the viability is 87.2% (inactive) in assay [1], 101% (inactive) in assay [2], 90.8% in assay [3] (setting [6]) and 101% in assay [3] (setting [7]). For the same compound, in assay [3] (H69AR cells + 2 uM doxorubicin), the differential viability (reversal) is 10.6% (inactive). Further, the inhibition was -3.9% (inactive) in assay [4] and 3.33% (inactive) in assay [5].
As to `S=c1[nH]ncn1-c1ccccn1`, the viability is 81.6% (inactive) in assay [1], 93.9% (inactive) in assay [2], 98.6% in assay [3] (setting [6]) and 93.9% in assay [3] (setting [7]). Also, the differential viability (reversal) in assay [3] (H69AR cells + 2 uM doxorubicin) is -4.69% (inactive). Moreover, the inhibition in assay [4] was -5.33% (inactive); in assay [5], -0.63% (inactive).
Regarding `O=C(CN(CC1CCCO1)C(=O)CCC(=O)Nc1ccccn1)NCC1CCCO1` (stereo unspecified), the viability was 103% (inactive) in assay [1], 100% (inactive) in assay [2], 88.2% in assay [3] (setting [6]) and 100% in assay [3] (setting [7]). The differential viability (reversal) in assay [3] (H69AR cells + 2 uM doxorubicin) was 11.8% (inactive). The inhibition is -7.73% (inactive) in assay [4] and -3.97% (inactive) in assay [5].
`CN(c1ccccc1)S(=O)(=O)c1cc(C(=O)N2CCN(c3ccccn3)CC2)ccc1Cl`: the viability is 45.3% (inactive) in assay [1], 88.5% (inactive) in assay [2], 78.4% in assay [3] (setting [6]) and 88.5% in assay [3] (setting [7]). The differential viability (reversal) in assay [3] (H69AR cells + 2 uM doxorubicin) is 10.1% (inactive). Further, the values for the inhibition in assay [4] and in assay [5] were 0.39% (inactive) and 2.22% (inactive), respectively.
As to `O=C1C=C(NCc2ccco2)C2(CCCCC2)O1`, the viability in assay [1] was 95.7% (inactive); in assay [2], 105% (inactive); in assay [3] (setting [6]), 82.2%; in assay [3] (setting [7]), 105%. The differential viability (reversal) in assay [3] (H69AR cells + 2 uM doxorubicin) was 22.5% (inactive). The results for the inhibition in assay [4] and in assay [5] were -1.95% (inactive) and 5.08% (inactive), respectively.
Take `O=c1cc(CSc2nnnn2-c2ccccc2)nc2scc(-c3ccccc3)n12`: the viability in assay [1] was 92% (inactive); in assay [2] it was 101% (inactive); in assay [3] (setting [6]), 93.9%; in assay [3] (setting [7]) it was 101%. The differential viability (reversal) in assay [3] (H69AR cells + 2 uM doxorubicin) was 6.61% (inactive). In addition, the inhibition is 0.13% (inactive) in assay [4] and -7.62% (inactive) in assay [5].
For `O=C(CN1C(=O)COc2ccccc21)NCCCN1CCc2ccccc2C1`, the viability was 83.2% (inactive) in assay [1], 94.8% (inactive) in assay [2], 83.2% in assay [3] (setting [6]) and 94.8% in assay [3] (setting [7]). For the same compound, in assay [3] (H69AR cells + 2 uM doxorubicin), the differential viability (reversal) was 11.6% (inactive). For the same compound, the inhibition was -1.69% (inactive) in assay [4] and 9.05% (inactive) in assay [5].
Consider `COc1cc(NS(=O)(=O)c2cccc3nsnc23)c(C(=O)O)cc1OC`, for which the viability was 102% (inactive) in assay [1], 102% (inactive) in assay [2], 93.4% in assay [3] (setting [6]) and 102% in assay [3] (setting [7]). Also, the differential viability (reversal) in assay [3] (H69AR cells + 2 uM doxorubicin) was 8.71% (inactive). Moreover, the results for the inhibition in assay [4] and in assay [5] were -1.43% (inactive) and -1.9% (inactive), respectively.
As to `CCOc1ccc2cc(C#N)c(SCC(=O)N3CCC(C)CC3)nc2c1`, the viability in assay [1] is 43.5% (inactive); in assay [2] it was 34.4% (active); in assay [3] (setting [6]), 33.9%; in assay [3] (setting [7]) it was 34.4%. Also, the differential viability (reversal) in assay [3] (H69AR cells + 2 uM doxorubicin) was 0.44% (inactive). Besides, the inhibition in assay [4] is -8.8% (inactive); in assay [5], -1.11% (inactive).

What is called viability is a read-out of living cells in per cent, often relative to untreated cells. As a reminder, the inhibition is the change of the read-out against control, counted positive when it falls.
